Results as given in ChEMBL document CHEMBL1649578, “Biofilm formation and effect of caspofungin on biofilm structure of Candida species bloodstream isolates” (2009).
Calls of active or inactive are those of the source. No cut-off for these calls is given here.

What was measured:
Candida albicans [1] = experiment: Antifungal activity against Candida albicans isolate CA4 biofilm assessed as viable fungal count per cm2 of silicone disk at 32 ug/ml after 48 hrs […]; format: functional
How it was run: (§1)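 Biofilms grown on serum-preconditioned silicone disks in RPMI 1640 for 24 h, PBS-washed, then exposed 48 h at 35°C on a rocker to caspofungin doubling dilutions spanning 0.25–128 μg/ml. Disks washed and sonicated/vortexed in PBS to release cells. Suspensions diluted in Butterfield buffer and plated on Sabouraud dextrose agar. Viable counts from three disks averaged as CFU/cm2.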

Candida albicans [2] = experiment: Antifungal activity against Candida albicans isolate CA4 biofilm assessed as viable fungal count per cm2 of silicone disk at 64 ug/ml after 48 hrs […]; format: functional; how it was run: as §1
Candida albicans [3] = experiment: Antifungal activity against Candida albicans isolate CA4 biofilm assessed as viable fungal count per cm2 of silicone disk at 128 ug/ml after 48 hrs […]; format: functional; how it was run: as §1
Candida parapsilosis [4] = experiment: Antifungal activity against Candida parapsilosis isolate CP1 biofilm assessed as viable fungal count per cm2 of silicone disk at 0.25 ug/ml after 48 hrs […]; format: functional; how it was run: as §1
Candida parapsilosis [5] = experiment: Antifungal activity against Candida parapsilosis isolate CP1 biofilm assessed as viable fungal count per cm2 of silicone disk at 0.5 ug/ml after 48 hrs […]; format: functional; how it was run: as §1
Candida parapsilosis [6] = experiment: Antifungal activity against Candida parapsilosis isolate CP1 biofilm assessed as viable fungal count per cm2 of silicone disk at 1 ug/ml after 48 hrs […]; format: functional; how it was run: as §1
Candida parapsilosis [7] = experiment: Antifungal activity against Candida parapsilosis isolate CP1 biofilm assessed as viable fungal count per cm2 of silicone disk at 2 ug/ml after 48 hrs […]; format: functional; how it was run: as §1
Candida parapsilosis [8] = experiment: Antifungal activity against Candida parapsilosis isolate CP1 biofilm assessed as viable fungal count per cm2 of silicone disk at 4 ug/ml after 48 hrs […]; format: functional; how it was run: as §1
Candida parapsilosis [9] = experiment: Antifungal activity against Candida parapsilosis isolate CP1 biofilm assessed as viable fungal count per cm2 of silicone disk at 8 ug/ml after 48 hrs […]; format: functional; how it was run: as §1
Candida parapsilosis [10] = experiment: Antifungal activity against Candida parapsilosis isolate CP1 biofilm assessed as viable fungal count per cm2 of silicone disk at 16 ug/ml after 48 hrs […]; format: functional; how it was run: as §1
Candida parapsilosis [11] = experiment: Antifungal activity against Candida parapsilosis isolate CP1 biofilm assessed as viable fungal count per cm2 of silicone disk at 32 ug/ml after 48 hrs […]; format: functional; how it was run: as §1
Candida parapsilosis [12] = experiment: Antifungal activity against Candida parapsilosis isolate CP1 biofilm assessed as viable fungal count per cm2 of silicone disk at 64 ug/ml after 48 hrs […]; format: functional; how it was run: as §1
Candida parapsilosis [13] = experiment: Antifungal activity against Candida parapsilosis isolate CP1 biofilm assessed as viable fungal count per cm2 of silicone disk at 128 ug/ml after 48 hrs […]; format: functional; how it was run: as §1
Candida tropicalis [14] = experiment: Antifungal activity against Candida tropicalis isolate CT8 biofilm assessed as viable fungal count per cm2 of silicone disk at 0.25 ug/ml after 48 hrs […]; format: functional; how it was run: as §1
Candida tropicalis [15] = experiment: Antifungal activity against Candida tropicalis isolate CT8 biofilm assessed as viable fungal count per cm2 of silicone disk at 0.5 ug/ml after 48 hrs […]; format: functional; how it was run: as §1
Candida tropicalis [16] = experiment: Antifungal activity against Candida tropicalis isolate CT8 biofilm assessed as viable fungal count per cm2 of silicone disk at 1 ug/ml after 48 hrs […]; format: functional; how it was run: as §1
Candida tropicalis [17] = experiment: Antifungal activity against Candida tropicalis isolate CT8 biofilm assessed as viable fungal count per cm2 of silicone disk at 2 ug/ml after 48 hrs […]; format: functional; how it was run: as §1
Candida tropicalis [18] = experiment: Antifungal activity against Candida tropicalis isolate CT8 biofilm assessed as viable fungal count per cm2 of silicone disk at 4 ug/ml after 48 hrs […]; format: functional; how it was run: as §1
Candida tropicalis [19] = experiment: Antifungal activity against Candida tropicalis isolate CT8 biofilm assessed as viable fungal count per cm2 of silicone disk at 8 ug/ml after 48 hrs […]; format: functional; how it was run: as §1
Candida tropicalis [20] = experiment: Antifungal activity against Candida tropicalis isolate CT8 biofilm assessed as viable fungal count per cm2 of silicone disk at 16 ug/ml after 48 hrs […]; format: functional; how it was run: as §1
Candida tropicalis [21] = experiment: Antifungal activity against Candida tropicalis isolate CT8 biofilm assessed as viable fungal count per cm2 of silicone disk at 32 ug/ml after 48 hrs […]; format: functional; how it was run: as §1
Candida tropicalis [22] = experiment: Antifungal activity against Candida tropicalis isolate CT8 biofilm assessed as viable fungal count per cm2 of silicone disk at 64 ug/ml after 48 hrs […]; format: functional; how it was run: as §1
Candida tropicalis [23] = experiment: Antifungal activity against Candida tropicalis isolate CT8 biofilm assessed as viable fungal count per cm2 of silicone disk at 128 ug/ml after 48 hrs […]; format: functional; how it was run: as §1
Candida albicans [24] = experiment: Antifungal activity against Candida albicans isolate CA4 biofilm assessed as assessed as decrease in preformed fungal biofilm formation at 128 ug/ml after 48 hrs by scanning electron microscopy; format: functional, organism-based
How it was run: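 Silicone disks preconditioned 24 h at 37°C in heat-inactivated human serum, seeded with 1 × 10^6 CFU/ml in MOPS-buffered RPMI 1640 (pH 7.0), 1.5 h attachment at 37°C with shaking, then grown 24 h. Washed biofilms exposed to 1.0, 16 or 128 μg/ml caspofungin in RPMI 1640, 48 h at 35°C on a rocker. Untreated controls in RPMI only. Fixed in 5% glutaraldehyde/cacodylate (pH 6.2), ethanol-dehydrated, HMDS air-dried, examined by SEM. Run in triplicate.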

CC[C@H](C)C[C@H](C)CCCCCCCCC(=O)N[C@H]1C[C@@H](O)[C@@H](NCCN)NC(=O)[C@@H]2[C@@H](O)CCN2C(=O)[C@H]([C@H](O)CCN)NC(=O)[C@H]([C@H](O)[C@@H](O)c2ccc(O)cc2)NC(=O)[C@@H]2C[C@@H](O)CN2C(=O)[C@H]([C@@H](C)O)NC1=O [CASPOFUNGIN]
log10cfu (Candida albicans [1]): 5.6 | log10cfu (Candida albicans [2]): 4.6 | log10cfu (Candida albicans [3]): 3.5 | log10cfu (Candida parapsilosis [4]): 0 | log10cfu (Candida parapsilosis [5]): 0 | log10cfu (Candida parapsilosis [6]): 0 | log10cfu (Candida parapsilosis [7]): 0 | log10cfu (Candida parapsilosis [8]): 5.1 | log10cfu (Candida parapsilosis [9]): 5.2 | log10cfu (Candida parapsilosis [10]): 4.5 | log10cfu (Candida parapsilosis [11]): 4.2 | log10cfu (Candida parapsilosis [12]): 3.6 | log10cfu (Candida parapsilosis [13]): 2.7 | log10cfu (Candida tropicalis [14]): 6.4 | log10cfu (Candida tropicalis [15]): 6.2 | log10cfu (Candida tropicalis [16]): 5.7 | log10cfu (Candida tropicalis [17]): 5.9 | log10cfu (Candida tropicalis [18]): 5.7 | log10cfu (Candida tropicalis [19]): 5.7 | log10cfu (Candida tropicalis [20]): 5.7 | log10cfu (Candida tropicalis [21]): 5.4 | log10cfu (Candida tropicalis [22]): 5 | log10cfu (Candida tropicalis [23]): 3.3 | Activity (Candida albicans [24]): Active
